L major viab: reduces viability of Leishmania major promastigotes. inhibition, % at 10 µM. resazurin fluorescence viability. actives 9% (n = 200,000); in the data active = inhibition above about 50%;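 note: promastigotes grown with compound for 44 hours at 28 °C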
SKKanGAS inh: SKKanGAS growth inhibition; S. pyogenes SKKanGAS, kanamycin growth, BacTiter-Glo, 6 h; inhibition, % at 7.5 µM; actives 1.3% (n = 300,000); AID 1662;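 active = mean replicate score, as percent of positive control median, at least 50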;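 note: strain carries kanamycin resistance gene driven by streptokinase promoter and grows in 40 µg/ml kanamycin; loss of luminescence reflects streptokinase promoter inhibition or plain growth inhibition; 0% = median of DMSO wells and 100% = positive control at its reference dose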
CSC inhib: cancer stem cell inhibition; cancer stem cell-like cells viability, luminescence; actives 1.1% (n = 300,000); inhibition, % at 7.5 µM; in the data active = inhibition above about 75%; tested in HMLE shEcad cells
T cruzi repl: blocks replication of Trypanosoma cruzi; T. cruzi beta-gal in NIH3T3, luminescence, 90 h; inhibition, % (concentration not given with the values); actives 1.4% (n = 300,000);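 active = mean inhibition across valid replicates above about 55%, limit read from the data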;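 note: signal also drops with host cell toxicity which is not excluded here; 0% = plate median of DMSO wells and 100% = zero luminescence signal; higher percent means less beta-gal luminescence so fewer parasites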
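assay system = mouse NIH/3T3 fibroblasts infected with β-gal-expressing T. cruzi Tulahuen C4 | input = 5,000 NIH/3T3 host cells per well | buffer or medium = DMEM plus 2% FBS | timing = 3 h host attachment, then at least 90 h co-culture | measured by = GalScreen luminescence, 60 min | evaluation = luminescence reflecting intracellular parasite burden, expressed as percent inhibition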
Mdm2-MdmX inh: disrupts the human Mdm2-MdmX interaction; O15151+Q00987; SaOS-2 split-luciferase Mdm2/MdmX complementation, luminescence; inhibition, % at 8 µM; actives 3% (n = 330,000); AID 485346;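 active = inhibition of at least 50% at 8 µM in the primary screen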
Beta apoptosis: beta cell apoptosis inhibition | actives 0.8% (n = 300,000) | AID 435005 | protection from apoptosis, % (test concentration not listed) | INS-1E cytokine-induced death, ATP luminescence, 48 h; percent of positive-control rescue, neutral wells zero;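 active = Every replicate reaches about 75%, or at least half do and their mean reaches it too, limit read from the data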;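 note: 0% = cytokine-treated negative control wells and 100% = positive control rescue; higher means more ATP so stronger rescue from cytokine killing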
Starred values were filed as active, the others as inactive; nt = no result shown. A selection: hits, their analogues and other compounds. The true share with any hit is near 9.4%.

SMILES | L major viab | SKKanGAS inh | CSC inhib | T cruzi repl | Mdm2-MdmX inh | Beta apoptosis
Cc1cc2nc(-c3ccc(NC(=O)C(C)C)cc3)oc2cc1C | 90* | -5 | 6 | 6 | -159 | 10
CCNC(=S)Nc1cccc([N+](=O)[O-])c1 | 1 | -5 | 15 | -8 | 10 | -11
C[C@@H]1CC[C@]2(C(=O)O[C@@H]3O[C@H](CO)[C@@H](O)[C@H](O)[C@H]3O)CC[C@]3(C)C(=CCC4[C@@]5(C)CC[C@H](O[C@@H]6OC[C@H](O)[C@H](O[C@@H]7O[C@H](CO)[C@@H](O)[C@H](O)[C@H]7O)[C@H]6O)C(C)(C)C5CC[C@]43C)C2[C@]1(C)O (stereo not given in full) | nt | nt | -17 | nt | -23 | -6
Cc1cc2nc(N3C(=O)CNC3=S)sc2cc1C | 2 | 85* | 42 | 0 | -14 | 20
COc1ccc(NC(=S)N=Nc2c(O)[nH]c3ccccc23)cc1 | nt | 95* | 52 | 48 | 49 | 22
CC12CCC(C(=O)N/N=C/c3ccc(O)cc3O)(OC1=O)C2(C)C (stereo not given) | nt | 0 | nt | 10 | 38 | nt
CCSc1nsc(NC(=O)Nc2ccccc2F)n1 | nt | 1 | 7 | -1 | -49 | 19
COc1cc(/C(C)=C/c2ccccc2)c2c(c1)oc1ccccc12 | nt | 55* | nt | -8 | nt | 0
CC(NC(=O)COc1ncnc2cc([N+](=O)[O-])ccc12)c1ccccc1 (stereo not given) | 16 | 0 | -5 | -11 | 17 | 4
CCOC(=O)C1CCN(CCC(=O)Nc2cccc(Cl)c2)CC1 | 93* | -6 | -15 | -29 | 27 | -10
Cc1cccc(C)c1NC(=O)CNC(=O)c1ccc2c(c1)NC(=O)CS2 | nt | nt | nt | nt | -1 | nt
O=C(NC1CCCCC1)C1Cc2ccccc2CN1S(=O)(=O)c1ccc(F)cc1 (stereo not given) | 43 | -6 | 22 | 8 | -7 | -1
Cc1cccc(/C=N/NC(=O)c2ccccc2OCc2cccc(Br)c2)n1 | nt | 61* | nt | 24 | -8 | 18
CCCC(C)c1nnc(NC(=O)COc2ccc3c(c2)OCO3)s1 (stereo not given) | nt | -5 | 85* | -4 | 5 | 1
O=C(Nc1cc(Br)ccc1O)c1cnn2c(C(F)F)cc(C3CC3)nc12 | 51* | 11 | 3 | 2 | 17 | 8
CCOC(=O)c1c(NC(=O)C2COc3ccccc3O2)sc(C(C)=O)c1C (stereo not given) | 4 | 3 | 0 | -13 | 16 | 12
O=[N+]([O-])c1cc(CN2CCOCC2)c2cccnc2c1O | -4 | nt | nt | nt | nt | nt
O=C(COC(=O)c1ccc(F)cc1F)Nc1cccc(S(=O)(=O)N2CCOCC2)c1 | nt | nt | nt | nt | -14 | nt
Clc1ccccc1OCCCCN1CCCCC1 | nt | -4 | -41 | 15 | 1 | -2
Nc1nonc1-n1nnc(C(=O)N/N=C/c2cccs2)c1-c1ccc2c(c1)OCO2 | nt | 1 | -3 | -3 | 8 | 4
O=C(CSc1cccc[n+]1[O-])c1cc2ccccc2o1 | 95* | 34 | 19 | 60* | -23 | 2
Oc1c(Br)cc(Br)cc1CNc1cnc2ccccc2c1 | nt | 61* | 58 | -9 | -9 | -14
O=C1CCC(=O)N1c1ccc(NCc2ccccc2Cl)c([N+](=O)[O-])c1 | 67* | 3 | 9 | -5 | 2 | nt
O=S(=O)(Nc1ccc(S(=O)(=O)Nc2ccccc2)cc1)c1ccccc1 | 0 | 5 | 2 | 7 | -5 | -8
CN(Cc1ccon1)Cc1cn(C)nc1-c1cccc(Cl)c1 | 3 | 0 | 2 | -4 | -3 | -3
SMILES | L major viab | SKKanGAS inh | CSC inhib | T cruzi repl | Mdm2-MdmX inh | Beta apoptosis
COc1cnc(N(C)C)nc1Sc1ccc(Cl)cc1 | -3 | 18 | 3 | -5 | -11 | -12
O=C(c1ccc(CSc2nc3ccncc3[nH]2)cc1)N1CCCCCC1 | nt | 1 | 15 | 4 | -6 | 10
O=C1CC2(CCN(C(=O)c3ccccc3[N+](=O)[O-])CC2)Oc2ccccc21 | nt | -5 | -12 | -3 | -2 | nt
O=C(O)c1ccc(N2C(=O)CC(SC(=NCc3ccc4c(c3)OCO4)Nc3ccc(F)cc3)C2=O)cc1 (stereo not given) | 8 | 59* | 2 | 0 | 9 | -6
O=C(C1CCN(C2CC(=O)N(Cc3ccccc3)C2=O)CC1)N1CCCCCC1 (stereo not given) | 87* | -5 | -8 | 0 | 4 | 0
COc1ccc(C2c3ccsc3CCN2C(=O)C(C)(C)C)cc1 (stereo not given) | nt | 50* | -10 | 5 | 10 | -11
CN(C)S(=O)(=O)c1ccc(NC(=O)C2CC(=O)N(Cc3ccccc3Cl)C2)cc1 (stereo not given) | nt | -11 | -3 | 0 | 32 | 4
O=C(N/C=C/n1cnc2cc(C(F)(F)F)ccc21)c1ccccc1F | 0 | -20 | -3 | 13 | 16 | -11
O=C(/C=C/c1ccc2c(c1)OCO2)NCCSCc1ccc(Cl)cc1 | 1 | -7 | 93* | -6 | 18 | -3
COc1ccccc1NC(=S)N1CCN(Cc2ccc3c(c2)OCO3)CC1 | 96* | 4 | -5 | -1 | -10 | 1
O=S(=O)(NCC(c1cccnc1)N1CCN(c2ccc(F)cc2)CC1)c1cc(F)ccc1F (stereo not given) | 95* | 2 | 23 | 58* | 29 | -4
CCCCOc1ccccc1NC(=O)C=C(C)C | 4 | -1 | 1 | 14 | 3 | 1
C#CCn1cc(/C=N/Nc2nc3ccccc3[nH]2)c2ccccc21 | 101* | -12 | 92* | 37 | 15 | 55
CC(Sc1nnc(-c2ccccc2F)n1C1CC1)C(=O)NC(N)=O (stereo not given) | nt | 6 | nt | 6 | 22 | 0
COCCN(C(=O)c1ccc(-c2ccc([N+](=O)[O-])cc2)o1)c1c(N)n(CC(C)C)c(=O)[nH]c1=O | nt | nt | nt | nt | 14 | nt
CC(C)CNC(=O)c1ccccc1NC(=O)/C=C/c1cccc([N+](=O)[O-])c1 | 53* | 1 | 7 | 17 | 17 | -10
O=C1[C@H]2C(c3ccccc3)=NN(c3ccccc3)[C@H]2C(=O)N1c1ccccc1 | 0 | 89* | -13 | -15 | 9 | 3
Cc1ccc(-c2nnc(Nc3ccc(CC(N)=O)cc3)c3ccccc23)cc1 | 10 | 9 | nt | 60* | -2 | nt
CC(C(=O)Nc1ccccn1)N1C(=O)c2ccccc2S1(=O)=O (stereo not given) | nt | -7 | 7 | -8 | 22 | -5
Cc1cc(N2CCN(Cc3nc(-c4ccc(F)cc4)oc3C)CC2)cc(C)n1 | 93* | 6 | 43 | -38 | 22 | -4
CCOC(=O)c1c(CSC(=N)N)n(-c2ccc(Br)cc2)c2cc(Br)c(OC(C)=O)cc12 | 88* | nt | nt | nt | nt | nt
CC1CC(C)CN(C(=O)COC(=O)C2CCN(S(=O)(=O)c3ccc4c(c3)OCCO4)CC2)C1 (stereo not given) | nt | -3 | -5 | -4 | -16 | -14
CCOc1ccc(S(=O)(=O)NN=C(C)c2cccnc2)cc1 | nt | nt | -4 | nt | -34 | -3
Cc1ccc(C(=O)CN(C(=O)c2ccc(Cl)cc2)N2C(=O)c3ccccc3C2=O)cc1 | -16 | 1 | nt | -15 | -14 | -2
